Data on 24 compounds can be found in ChEMBL document CHEMBL1130204, “3 alpha-Hydroxy-3 beta-(phenylethynyl)-5 beta-pregnan-20-ones: synthesis and pharmacological activity of neuroactive steroids with high affinity for GABAA receptors” (J Med Chem, 1997).

As usually defined, the IC50 is the concentration that inhibits the measured activity by half. By EC50 is commonly meant the midpoint of the concentration-response curve.

Experiment [1] addresses GABA-A receptor; anion channel. As to the kind of experiment: In vitro inhibition of [35S]TBPS binding to gamma-aminobutyric-acid A receptor in rat brain cortical membranes in the presence of 5 uM GABA. The class given is cell membranes, Membrane. In outline:
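Rat cortical P2 membranes, washed in 200 mM NaCl/50 mM Na-K phosphate pH 7.4, incubated 90 min at room temperature with 2 nM [35S]TBPS, 5 µM GABA and test drug in DMSO (final 0.5%). Nonspecific binding taken with 2 µM unlabeled TBPS. Filtration, then scintillation counting. Partial vs full and one- vs two-component models chosen by F-test.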

Experiment [2] concerns Mus musculus. In words: Percent of animals (n=8) not exhibiting PTZ-induced ( Pentylentetrazol protection) seizures 10 min following a 10 mg/kg ip dose of steroid. The class given is functional. The conditions noted are these: route intraperitoneal. The method in brief:
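Male NSA mice (15-20 g), n = 8. […] Mice watched 30 min for clonic seizure (forelimb clonus ≥3 s). Read-out is the percent of mice protected.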

Experiment [3] is filed under the species Rattus norvegicus. In words: The maximum inhibitory potency was calculated by fitting [35S]TBPS inhibition data to a sigmoid function (rat brain cortical P2 membranes). In kind it is functional. In outline:
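Rat cortical P2 membranes washed in 200 mM NaCl/50 mM Na-K phosphate pH 7.4, incubated 90 min at room temperature with 2 nM [35S]TBPS, 5 µM GABA and test drug in DMSO (final 0.5%). Nonspecific binding defined with 2 µM unlabeled TBPS. Filtration, scintillation counting. Fits to one- or two-component, full or partial inhibition models chosen by F-test; IC50 and Imax as mean ± SEM of individual experiments.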

Experiment [4] deals with T1, GABA-A receptor; alpha-1/beta-2/gamma-2 (Homo sapiens, UniProt P14867+P18507+P47870).
T1 sequence (P14867 whole entry): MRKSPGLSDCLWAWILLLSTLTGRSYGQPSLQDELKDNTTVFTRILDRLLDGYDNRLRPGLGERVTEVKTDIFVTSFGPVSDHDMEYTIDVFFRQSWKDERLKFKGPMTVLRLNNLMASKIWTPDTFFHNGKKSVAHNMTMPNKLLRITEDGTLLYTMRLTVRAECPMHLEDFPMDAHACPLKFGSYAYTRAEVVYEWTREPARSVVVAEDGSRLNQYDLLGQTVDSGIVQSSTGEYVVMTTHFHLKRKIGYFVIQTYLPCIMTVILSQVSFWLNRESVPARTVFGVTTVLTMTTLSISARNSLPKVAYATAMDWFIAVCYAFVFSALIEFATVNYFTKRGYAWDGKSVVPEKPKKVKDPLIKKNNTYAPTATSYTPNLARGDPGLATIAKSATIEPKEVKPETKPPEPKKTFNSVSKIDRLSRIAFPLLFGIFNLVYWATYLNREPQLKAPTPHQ
T1 sequence (P47870 whole entry): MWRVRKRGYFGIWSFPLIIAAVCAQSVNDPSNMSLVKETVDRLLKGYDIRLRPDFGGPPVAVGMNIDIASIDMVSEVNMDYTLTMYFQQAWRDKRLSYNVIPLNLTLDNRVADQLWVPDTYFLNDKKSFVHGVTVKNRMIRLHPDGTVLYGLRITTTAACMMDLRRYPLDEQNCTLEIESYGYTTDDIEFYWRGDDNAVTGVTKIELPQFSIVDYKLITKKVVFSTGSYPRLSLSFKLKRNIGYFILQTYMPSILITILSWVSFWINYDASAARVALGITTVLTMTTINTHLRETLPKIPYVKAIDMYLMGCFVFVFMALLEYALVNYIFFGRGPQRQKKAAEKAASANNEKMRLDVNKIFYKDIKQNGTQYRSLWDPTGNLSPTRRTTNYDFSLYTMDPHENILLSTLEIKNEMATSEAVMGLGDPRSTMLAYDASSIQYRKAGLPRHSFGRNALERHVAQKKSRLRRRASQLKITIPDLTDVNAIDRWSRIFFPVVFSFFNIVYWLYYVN
T1 sequence (P18507 whole entry): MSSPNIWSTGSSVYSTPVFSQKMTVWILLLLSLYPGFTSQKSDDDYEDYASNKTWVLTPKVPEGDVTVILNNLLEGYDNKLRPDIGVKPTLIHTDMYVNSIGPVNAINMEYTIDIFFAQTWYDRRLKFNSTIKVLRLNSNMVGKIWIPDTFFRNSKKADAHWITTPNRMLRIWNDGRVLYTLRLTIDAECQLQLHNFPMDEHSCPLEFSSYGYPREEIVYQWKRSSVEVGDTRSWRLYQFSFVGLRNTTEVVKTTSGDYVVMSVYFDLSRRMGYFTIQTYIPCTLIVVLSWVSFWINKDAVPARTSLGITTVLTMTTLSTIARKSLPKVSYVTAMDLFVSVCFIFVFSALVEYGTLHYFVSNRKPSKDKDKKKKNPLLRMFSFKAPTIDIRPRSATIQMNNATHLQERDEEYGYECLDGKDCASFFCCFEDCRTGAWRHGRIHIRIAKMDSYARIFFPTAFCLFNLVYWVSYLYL
As to the kind of experiment: Steroid potentiation of 5% GABA responses in Xenopus oocytes expressing human alpha-1-beta-2-gamma-2L subunits of GABA-A receptor. In kind it is functional, cell-based, Oocyte. The method in brief:
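Xenopus oocytes injected with α1, β2, γ2L cRNAs (~1 ng each). Two-electrode voltage clamp at -70 mV in frog Ringer's, pH 7.4. GABA set to give about 5% of the maximal (1 mM GABA) current. Steroid stocks in DMSO diluted into Ringer's, DMSO 0.3%. Modulation is potentiation plus any direct steroid current, fitted to a four-parameter logistic. Mean ± SEM.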

Turning to `CC(=O)[C@H]1CC[C@H]2[C@@H]3CC[C@@H]4C[C@@](O)(C#Cc5ccc(C#N)cc5)CC[C@]4(C)[C@H]3CC[C@]12C`, the IC50 in experiment [1] is 60 nM. In addition, the PTZ protection in experiment [2] was 44%. For the same compound, in experiment [3], the Imax is 85%.

Take `CC(=O)[C@H]1CC[C@H]2[C@@H]3CC[C@@H]4C[C@@](O)(C#Cc5ccc(C)cc5)CC[C@]4(C)[C@H]3CC[C@]12C`: in experiment [1], the IC50 amounted to 83 nM. In experiment [2], this compound showed a PTZ protection of 50%. Besides, the Imax in experiment [3] was 84%.

As to `COc1ccc(C#C[C@@]2(O)CC[C@@]3(C)[C@H](CC[C@@H]4[C@@H]3CC[C@]3(C)[C@@H](C(C)=O)CC[C@@H]43)C2)cc1`, the IC50 in experiment [1] amounted to 42 nM. Moreover, the PTZ protection in experiment [2] was 25%. In experiment [3], the Imax was 84%.

Regarding `COc1ccccc1C#C[C@@]1(O)CC[C@@]2(C)[C@H](CC[C@@H]3[C@@H]2CC[C@]2(C)[C@@H](C(C)=O)CC[C@@H]32)C1`, the IC50 in experiment [1] is 170 nM. Moreover, in experiment [2], the PTZ protection is listed as 0%. Further, the Imax in experiment [3] was 89%.

As for `CC(=O)[C@H]1CC[C@H]2[C@@H]3CC[C@@H]4C[C@@](O)(Cc5ccccc5)CC[C@]4(C)[C@H]3CC[C@]12C`, the IC50 in experiment [1] was 110 nM. The compound further showed a PTZ protection in experiment [2] of 38%. Besides, the Imax in experiment [3] is 101%.

Turning to `C#C[C@@]1(O)CC[C@@]2(C)[C@H](CC[C@@H]3[C@@H]2CC[C@]2(C)[C@@H](C(C)=O)CC[C@@H]32)C1`, the IC50 in experiment [1] amounted to 39 nM.

Turning to `CC(=O)[C@H]1CC[C@H]2[C@@H]3CC[C@@H]4C[C@@](O)(C#Cc5ccc(-c6ccccc6)cc5)CC[C@]4(C)[C@H]3CC[C@]12C`, the IC50 in experiment [1] stood at 54 nM. The compound further yielded a PTZ protection in experiment [2] of 0%. For the same compound, in experiment [3], the Imax was 90%.

On to `CCOC(=O)c1ccc(C#C[C@@]2(O)CC[C@@]3(C)[C@H](CC[C@@H]4[C@@H]3CC[C@]3(C)[C@@H](C(C)=O)CC[C@@H]43)C2)cc1`, for which the IC50 in experiment [1] stood at 12 nM. The compound also had a PTZ protection in experiment [2] of 19%. In experiment [3], the Imax was 97%.

Turning to `CC(=O)[C@H]1CC[C@H]2[C@@H]3CC[C@@H]4C[C@@](O)(C#Cc5ccc([N+](=O)[O-])cc5)CC[C@]4(C)[C@H]3CC[C@]12C`, in experiment [1], the IC50 was 42 nM. Also, the PTZ protection in experiment [2] stood at 13%. The Imax in experiment [3] was 98%.

Regarding `CC(=O)[C@H]1CC[C@H]2[C@@H]3CC[C@@H]4C[C@@](O)(C#Cc5ccc6c(c5)OCO6)CC[C@]4(C)[C@H]3CC[C@]12C`, the IC50 in experiment [1] was 68 nM. Further, in experiment [2], the PTZ protection was determined as 13%. Further, the Imax in experiment [3] is 93%.

As for `CC(=O)[C@H]1CC[C@H]2[C@@H]3CC[C@@H]4C[C@@](O)(C#Cc5ccc(Cl)cc5)CC[C@]4(C)[C@H]3CC[C@]12C`, the IC50 in experiment [1] was 70 nM. Further, the PTZ protection in experiment [2] came to 0%. Also, in experiment [3], the Imax was 88%.

With `CC(=O)[C@H]1CC[C@H]2[C@@H]3CC[C@@H]4C[C@@](O)(C#Cc5ccc(C(N)=O)cc5)CC[C@]4(C)[C@H]3CC[C@]12C`, in experiment [1], the IC50 was found to be 1800 nM. In addition, in experiment [2], the PTZ protection is listed as 13%. Also, the Imax in experiment [3] was 96%.

In the case of `CCOC(=O)c1ccc(C#C[C@@]2(O)CC[C@H]3[C@H](CC[C@@H]4[C@@H]3CC[C@]3(C)[C@@H](C(C)=O)CC[C@@H]43)C2)cc1`, in experiment [1], the 50% inhibitory concentration (IC50) is 26 nM. This compound showed a PTZ protection in experiment [2] of 13%. Besides, in experiment [3], the Imax was 94%.

As for `CC(=O)[C@H]1CC[C@H]2[C@@H]3CC[C@@H]4C[C@@](O)(c5ccccc5)CC[C@]4(C)[C@H]3CC[C@]12C`, in experiment [1], the IC50 amounted to 380 nM. In addition, in experiment [2], the PTZ protection is recorded as 25%. Further, the Imax in experiment [3] is 89%.

On to `CC(=O)[C@H]1CC[C@H]2[C@@H]3CC[C@@H]4C[C@@](O)(C#Cc5cccc(O)c5)CC[C@]4(C)[C@H]3CC[C@]12C`, for which the IC50 in experiment [1] came out at 420 nM. In addition, the PTZ protection in experiment [2] is recorded as 0%. The Imax in experiment [3] is 100%.

Consider `CC(=O)[C@H]1CC[C@H]2[C@@H]3CC[C@@H]4C[C@@](O)(C#Cc5ccc(O)cc5)CC[C@]4(C)[C@H]3CC[C@]12C`, for which, in experiment [1], the IC50 came out at 2300 nM. In addition, the PTZ protection in experiment [2] came out at 0%. The Imax in experiment [3] was 100%. In addition, the EC50 in experiment [4] is more than 1000 nM.

Consider `CC(=O)[C@H]1CC[C@H]2[C@@H]3CC[C@@H]4C[C@@](O)(C#Cc5ccc(C(=O)c6ccccc6)cc5)CC[C@]4(C)[C@H]3CC[C@]12C`, for which the IC50 in experiment [1] is 55 nM. In experiment [2], the PTZ protection worked out at 38%. In addition, the Imax in experiment [3] is 96%.

Regarding `CCN(CC)C(=O)c1ccc(C#C[C@@]2(O)CC[C@@]3(C)[C@H](CC[C@@H]4[C@@H]3CC[C@]3(C)[C@@H](C(C)=O)CC[C@@H]43)C2)cc1`, in experiment [1], the IC50 worked out at 93 nM. The PTZ protection in experiment [2] amounted to 13%. The Imax in experiment [3] is 91%.

Take `CC(=O)[C@H]1CC[C@H]2[C@@H]3CC[C@@H]4C[C@@](O)(CCCc5ccccc5)CC[C@]4(C)[C@H]3CC[C@]12C`: the concentration for half-maximal inhibition (IC50) in experiment [1] amounted to 190 nM. Besides, in experiment [2], the PTZ protection worked out at 13%. In addition, the Imax in experiment [3] is 91%.

For `CC(=O)[C@H]1CC[C@H]2[C@@H]3CC[C@@H]4C[C@@](O)(C#Cc5ccccc5)CC[C@]4(C)[C@H]3CC[C@]12C`, in experiment [1], the IC50 came out at 100 nM. Further, the PTZ protection in experiment [2] was determined as 25%. In addition, in experiment [3], the Imax was 100%.

As for `COc1ccc(C#C[C@@]2(O)CC[C@@]3(C)[C@H](CC[C@@H]4[C@@H]3CC[C@]3(C)[C@@H](C(C)=O)CC[C@@H]43)C2)cc1OC`, in experiment [1], the IC50 was 290 nM. In experiment [2], this compound displayed a PTZ protection of 13%. In addition, in experiment [3], the Imax was 102%.

Take `CC(=O)[C@H]1CC[C@H]2[C@@H]3CC[C@@H]4C[C@](C)(O)CC[C@]4(C)[C@H]3CC[C@]12C`: in experiment [1], the IC50 was found to be 37 nM.

For `CC(=O)[C@H]1CC[C@H]2[C@@H]3CC[C@@H]4C[C@@](O)(CCc5ccccc5)CC[C@]4(C)[C@H]3CC[C@]12C`, the IC50 in experiment [1] is 150 nM. This compound also registered a PTZ protection in experiment [2] of 0%. Further, in experiment [3], the Imax was 102%.

Regarding `CC(=O)[C@H]1CC[C@H]2[C@@H]3CC[C@@H]4C[C@@](O)(C#Cc5ccc(C(F)(F)F)cc5)CC[C@]4(C)[C@H]3CC[C@]12C`, the IC50 in experiment [1] was 56 nM. Moreover, the PTZ protection in experiment [2] amounted to 0%. Moreover, the Imax in experiment [3] was 88%.
